Experimental data from ChEMBL document CHEMBL1136049, “Synthesis of syn- and anti-1-amino-3-[18F]fluoromethyl-cyclobutane-1-carboxylic acid (FMACBC), potential PET ligands for tumor detection” (J Med Chem, 2002).

Assays:
[1] = species: Rattus norvegicus; assay: Radioactivity distribution in testis of normal fischer rat after injection of anti-[18F]FMACBC after 5 min.; format: ADME, organism-based; settings: in vivo
Procedure, shortened: (§1)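 Normal male Fischer 344 rats (200–250 g) were anesthetised with ketamine:xylazine i.m. and given about 85 μCi tracer in 0.3 mL sterile water via a tail vein catheter. Groups of four were killed at 5, 30, 60 and 120 min. Selected tissues were weighed and gamma counted with dose standards, decay-corrected, and expressed as mean %ID/g.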

[2] = species: Rattus norvegicus; assay: Radioactivity distribution in testis of tumor-bearing fischer rat after injection of syn-[18F]-FMACBC after 60 min; format: ADME, organism-based; settings: in vivo, 1 h
Procedure, shortened: (§2)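 Male Fischer 344 rats with intracranial 9L gliosarcoma (4 × 10^4 cells stereotaxically implanted; used 17–19 days after implantation). About 35 μCi tracer in 0.3 mL sterile water was given by tail vein to awake, restrained rats. Rats were killed at 5, 60 or 120 min. Tissues, tumor and contralateral brain were weighed and gamma counted, decay-corrected, and expressed as %ID/g; n = 3–5 per time point.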

[3] = species: Rattus norvegicus; assay: Radioactivity distribution in lung of tumor-bearing fischer rat after injection of syn-[18F]-FMACBC after 60 min; format: ADME, organism-based; settings: in vivo, 1 h; procedure, shortened: as §2
[4] = species: Rattus norvegicus; assay: Radioactivity distribution in testis of tumor-bearing fischer rat after injection of anti-[18F]FMACBC after 5 min; format: ADME, organism-based; settings: in vivo; procedure, shortened: as §2
[5] = species: Rattus norvegicus; assay: Radioactivity distribution in kidney of normal fischer rat after injection of syn-[18F]-FMACBC after 5 min.; format: ADME, organism-based; settings: in vivo
Procedure, shortened: (§3)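 Male Fischer 344 rats (200–250 g), normal, fed ad libitum, given ~85 μCi of 18F tracer in 0.3 mL sterile water IV through a tail vein catheter. Anesthesia was ketamine:xylazine IM. Groups of four were killed at 5, 30, 60 and 120 min. Tissues were weighed and gamma-counted against dose standards, decay-corrected, and expressed as mean % injected dose per gram.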

[6] = species: Rattus norvegicus; assay: Radioactivity distribution in lung of normal fischer rat after injection of anti-[18F]FMACBC after 60 min.; format: ADME, organism-based; settings: in vivo, 1 h; procedure, shortened: as §1
[7] = species: Rattus norvegicus; assay: Radioactivity distribution in spleen of normal fischer rat after injection of anti-[18F]FMACBC after 60 min.; format: ADME, organism-based; settings: in vivo, 1 h; procedure, shortened: as §1
[8] = species: Rattus norvegicus; assay: Radioactivity distribution in bone of normal fischer rat after injection of syn-[18F]-FMACBC after 5 min.; format: ADME, organism-based, Bone element; settings: in vivo; procedure, shortened: as §3
[9] = species: Rattus norvegicus; assay: Radioactivity distribution in liver of normal fischer rat after injection of anti-[18F]FMACBC after 60 min.; format: ADME, organism-based; settings: in vivo, 1 h; procedure, shortened: as §3
[10] = species: Rattus norvegicus; assay: Radioactivity distribution in liver of tumor-bearing fischer rat after injection of anti-[18F]FMACBC after 5 min; format: ADME, organism-based; settings: in vivo; procedure, shortened: as §2
[11] = species: Rattus norvegicus; assay: Radioactivity distribution in heart of tumor-bearing fischer rat after injection of syn-[18F]-FMACBC after 60 min; format: ADME, organism-based; settings: in vivo, 1 h
Procedure, shortened: (§4)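 Male Fischer 344 rats carrying intracranial rat 9L gliosarcoma, made by stereotaxic injection of 4 × 10^4 cells 17–19 days before. Awake restrained rats received ~35 μCi of 18F tracer in 0.3 mL sterile water IV by tail vein and were killed at 5, 60 or 120 min, n = 3–5. Tissues were weighed, gamma-counted, decay-corrected and expressed as % injected dose per gram.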

[12] = species: Rattus norvegicus; assay: Radioactivity distribution in bone of normal fischer rat after injection of anti-[18F]FMACBC after 5 min.; format: ADME, organism-based, Bone element; settings: in vivo; procedure, shortened: as §3
[13] = species: Rattus norvegicus; assay: Radioactivity distribution in kidney of normal fischer rat after injection of anti-[18F]FMACBC after 30 min.; format: ADME, organism-based; settings: in vivo, 0.5 h; procedure, shortened: as §3
[14] = species: Rattus norvegicus; assay: Radioactivity distribution in brain of normal fischer rat after injection of anti-[18F]FMACBC after 120 min.; format: ADME, organism-based; settings: in vivo, 2 h; procedure, shortened: as §3
[15] = species: Rattus norvegicus; assay: Radioactivity distribution in bone of normal fischer rat after injection of syn-[18F]-FMACBC after 30 min.; format: ADME, organism-based, Bone element; settings: in vivo, 0.5 h; procedure, shortened: as §3
[16] = species: Rattus norvegicus; assay: Radioactivity distribution in kidney of tumor-bearing fischer rat after injection of anti-[18F]FMACBC after 5 min; format: ADME, organism-based; settings: in vivo; procedure, shortened: as §4
[17] = species: Rattus norvegicus; assay: Radioactivity distribution in blood of tumor-bearing fischer rat after injection of anti-[18F]FMACBC after 5 min; format: ADME, organism-based; settings: in vivo; procedure, shortened: as §4
[18] = species: Rattus norvegicus; assay: Radioactivity distribution in pancreas of tumor-bearing fischer rat after injection of anti-[18F]FMACBC after 60 min; format: ADME, organism-based; settings: in vivo, 1 h; procedure, shortened: as §2
[19] = species: Rattus norvegicus; assay: Radioactivity distribution in blood of tumor-bearing fischer rat after injection of syn-[18F]-FMACBC after 5 min; format: ADME, organism-based; settings: in vivo; procedure, shortened: as §4
[20] = species: Rattus norvegicus; assay: Radioactivity distribution in liver of normal fischer rat after injection of anti-[18F]FMACBC after 5 min.; format: ADME, organism-based; settings: in vivo; procedure, shortened: as §3
[21] = species: Rattus norvegicus; assay: Radioactivity distribution in muscle of normal fischer rat after injection of syn-[18F]-FMACBC after 30 min.; format: ADME, organism-based, Muscle tissue; settings: in vivo, 0.5 h; procedure, shortened: as §1
[22] = species: Rattus norvegicus; assay: Radioactivity distribution in pancreas of normal fischer rat after injection of anti-[18F]FMACBC after 5 min.; format: ADME, organism-based; settings: in vivo; procedure, shortened: as §1
[23] = species: Rattus norvegicus; assay: Radioactivity distribution in lungs of normal fischer rat after injection of syn-[18F]-FMACBC after 5 min.; format: ADME, organism-based, Lung; settings: in vivo; procedure, shortened: as §1
[24] = species: Rattus norvegicus; assay: Radioactivity distribution in pancreas of tumor-bearing fischer rat after injection of syn-[18F]-FMACBC after 60 min; format: ADME, organism-based; settings: in vivo, 1 h; procedure, shortened: as §2
[25] = species: Rattus norvegicus; assay: Radioactivity distribution in liver of normal fischer rat after injection of syn-[18F]-FMACBC after 5 min.; format: ADME, organism-based; settings: in vivo; procedure, shortened: as §3
[26] = species: Rattus norvegicus; assay: Radioactivity distribution in bone of tumor-bearing fischer rat after injection of syn-[18F]-FMACBC after 5 min; format: ADME, organism-based, Bone element; settings: in vivo; procedure, shortened: as §4
[27] = species: Rattus norvegicus; assay: Radioactivity distribution in heart of tumor-bearing fischer rat after injection of anti-[18F]FMACBC after 60 min; format: ADME, organism-based; settings: in vivo, 1 h; procedure, shortened: as §4
[28] = species: Rattus norvegicus; assay: Radioactivity distribution in pancreas of normal fischer rat after injection of syn-[18F]-FMACBC after 60 min.; format: ADME, organism-based; settings: in vivo, 1 h; procedure, shortened: as §1
[29] = species: Rattus norvegicus; assay: Radioactivity distribution in heart of normal fischer rat after injection of syn-[18F]-FMACBC after 120 min.; format: ADME, organism-based; settings: in vivo, 2 h; procedure, shortened: as §3
[30] = species: Rattus norvegicus; assay: Radioactivity distribution in pancreas of tumor-bearing fischer rat after injection of anti-[18F]FMACBC after 120 min; format: ADME, organism-based; settings: in vivo, 2 h; procedure, shortened: as §2
[31] = species: Rattus norvegicus; assay: Radioactivity distribution in muscle of normal fischer rat after injection of syn-[18F]-FMACBC after 60 min.; format: ADME, organism-based, Muscle tissue; settings: in vivo, 1 h; procedure, shortened: as §1
[32] = species: Rattus norvegicus; assay: Radioactivity distribution in spleen of normal fischer rat after injection of anti-[18F]FMACBC after 30 min.; format: ADME, organism-based; settings: in vivo, 0.5 h; procedure, shortened: as §1
[33] = species: Rattus norvegicus; assay: Radioactivity distribution in kidney of tumor-bearing fischer rat after injection of syn-[18F]-FMACBC after 120 min; format: ADME, organism-based; settings: in vivo, 2 h; procedure, shortened: as §4
[34] = species: Rattus norvegicus; assay: Radioactivity distribution in testis of tumor-bearing fischer rat after injection of anti-[18F]FMACBC after 120 min; format: ADME, organism-based; settings: in vivo, 2 h; procedure, shortened: as §2
[35] = species: Rattus norvegicus; assay: Radioactivity distribution in muscle of normal fischer rat after injection of anti-[18F]FMACBC after 5 min.; format: ADME, organism-based, Muscle tissue; settings: in vivo; procedure, shortened: as §1
[36] = species: Rattus norvegicus; assay: Radioactivity distribution in spleen of normal fischer rat after injection of syn-[18F]-FMACBC after 60 min.; format: ADME, organism-based; settings: in vivo, 1 h; procedure, shortened: as §1
[37] = species: Rattus norvegicus; assay: Radioactivity distribution in muscle of normal fischer rat after injection of anti-[18F]FMACBC after 60 min.; format: ADME, organism-based, Muscle tissue; settings: in vivo, 1 h; procedure, shortened: as §1
[38] = species: Rattus norvegicus; assay: Radioactivity distribution in heart of normal fischer rat after injection of syn-[18F]-FMACBC after 60 min.; format: ADME, organism-based; settings: in vivo, 1 h; procedure, shortened: as §3
[39] = species: Rattus norvegicus; assay: Radioactivity distribution in kidney of tumor-bearing fischer rat after injection of syn-[18F]-FMACBC after 60 min; format: ADME, organism-based; settings: in vivo, 1 h; procedure, shortened: as §4
[40] = species: Rattus norvegicus; assay: Radioactivity distribution in kidney of normal fischer rat after injection of syn-[18F]-FMACBC after 60 min.; format: ADME, organism-based; settings: in vivo, 1 h; procedure, shortened: as §3
[41] = species: Rattus norvegicus; assay: Radioactivity distribution in blood of normal fischer rat after injection of anti-[18F]FMACBC after 60 min.; format: ADME, organism-based; settings: in vivo, 1 h; procedure, shortened: as §3

SMILES: N[C@]1(C(=O)O)C[C@@H](CF)C1
- ID/g [1]: 0.24%
- ID/g [2]: 0.22%
- ID/g [3]: 0.31%
- ID/g [4]: 0.23%
- ID/g [5]: 0.57%
- ID/g [6]: 0.41%
- ID/g [7]: 0.48%
- ID/g [8]: 0.7%
- ID/g [9]: 0.47%
- ID/g [10]: 0.87%
- ID/g [11]: 0.44%
- ID/g [12]: 0.52%
- ID/g [13]: 0.67%
- ID/g [14]: 0.25%
- ID/g [15]: 0.32%
- ID/g [16]: 0.96%
- ID/g [17]: 0.51%
- ID/g [18]: 2.48%
- ID/g [19]: 0.44%
- ID/g [20]: 0.81%
- ID/g [21]: 0.58%
- ID/g [22]: 2.56%
- ID/g [23]: 0.75%
- ID/g [24]: 2.08%
- ID/g [25]: 0.66%
- ID/g [26]: 0.26%
- ID/g [27]: 0.63%
- ID/g [28]: 3.13%
- ID/g [29]: 0.6%
- ID/g [30]: 2.17%
- ID/g [31]: 0.61%
- ID/g [32]: 0.63%
- ID/g [33]: 0.34%
- ID/g [34]: 0.23%
- ID/g [35]: 0.46%
- ID/g [36]: 0.54%
- ID/g [37]: 0.61%
- ID/g [38]: 0.64%
- ID/g [39]: 0.42%
- ID/g [40]: 0.45%
- ID/g [41]: 0.33%
